In the library only some 11% were active in any assay of this set; here they are far more common.
M1 agonist = M1 muscarinic receptor agonism; CHO-M1 cells, Fluo-4 calcium fluorescence, agonist mode; stronger effect = higher value; B-score at 10 µM; hit rate 3% among 64,000; AID 626;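 active means fluorescence rise, raw or as B-score row- and column-corrected plate score, outside the 99.7% band of its plate's samples, either direction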
M1 antag = M1 muscarinic receptor (rat) antagonism; P08482; CHO-M1 cells, Fluo-4 calcium, ACh EC80 antagonist mode; stronger effect = lower value; B-score at 10 µM; hit rate 3.4% among 64,000; AID 628;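 active means calcium fluorescence response, raw or row-and-column corrected B-score, differing from the plate sample mean either way at a set confidence level, mostly lower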
D1 mod = allosterically modulates the human D1 dopamine receptor; P21728; HEK293 D1, CRE-luciferase, dopamine EC30 potentiation; actives deviate in either direction; B-score at 10 µM; hit rate 5.9% among 58,000; AID 641;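 active means luminescence count or its row- and column-corrected plate score outside the 99.7% band of the plate's sample wells, on either side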
Target sequence (P21728 whole entry, looked up): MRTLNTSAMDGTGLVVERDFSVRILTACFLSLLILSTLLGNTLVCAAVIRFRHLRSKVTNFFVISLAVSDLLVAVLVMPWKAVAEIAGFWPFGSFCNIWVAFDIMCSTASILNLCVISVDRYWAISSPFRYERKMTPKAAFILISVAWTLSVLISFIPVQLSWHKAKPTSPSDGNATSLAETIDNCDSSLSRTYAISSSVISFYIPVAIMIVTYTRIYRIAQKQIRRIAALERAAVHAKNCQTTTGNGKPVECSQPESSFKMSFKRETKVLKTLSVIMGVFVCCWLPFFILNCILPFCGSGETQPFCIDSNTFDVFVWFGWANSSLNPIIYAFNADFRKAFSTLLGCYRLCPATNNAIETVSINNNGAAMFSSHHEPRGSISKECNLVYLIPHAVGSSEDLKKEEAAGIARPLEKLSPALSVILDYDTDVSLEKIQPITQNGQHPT
S1P3 agonist = activates the human S1P3 receptor. Q99500. S1P3 NFAT-BLA reporter cells, agonism, FRET ratio; relative to 1 µM S1P, basal subtracted. activation, % at 4.5 µM. hit rate 0.1% among 60,000. AID 373;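 active means activation above the screen-wide mean plus 3 SD, cut at about 4.5% in these data, passing the limit was not always enough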
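Measure – % activation relative to 1 µM S1P (100%), per plate · System – stable CHO line with human S1P3, Gα16, NFAT-BLA reporter · Timing – cells plated overnight, compound 4 h 37 °C, substrate 2 h RT · Technique – fluorescent BLA substrate, ex 405 nm, em 460/535 nm ratio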
S1P1 ag pot = agonists and agonism potentiators of human S1P1 receptor | S1P1 CRE-bla cells, forskolin, beta-lactamase FRET, potentiator mode; S1P1 agonist co-added at EC20, 2 nM; 100% = saturating reference agonist, 0% = basal | activation, % at 9.5 µM | hit rate 0.57% among 56,000;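 active means activation above a cutoff set at the mean activation of all tested compounds plus 3 SD, cut at about 54% in these data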;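 further: forskolin at 4 µM as EC80 and the EC20 agonist is SEW2871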
M1 agonist conf = rat M1 muscarinic agonism, confirmation; shares compounds with M1 agonist; CHO-M1 cells, Fluo-4 calcium fluorescence, agonist mode; actives lie on both sides; fluorescence change (max-min) at 10 µM; hit rate 19% among 1,700;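 active means fluorescence change differs from the solvent-only DMSO control mean at a set confidence level in both duplicate runs; inconclusive means differs from solvent-only control mean in just one of two runs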;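 further: an EC20 dose of acetylcholine follows compound addition during the same imaging run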
M4 agonist ctr = rat M4 muscarinic agonism, M1 counter-screen. hit rate 9% among 1,700. fluorescence change (max-min) at 10 µM. CHO M4/Gqi5 cells, Fluo-4 calcium fluorescence, agonist mode; actives lie on both sides. AID 1741. shares compounds with M1 agonist;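 active means fluorescence change differing from the plate's solvent-only control wells at 99.7% confidence in both duplicates, whether higher or lower; inconclusive means differs from solvent controls in only one of two duplicates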
Large screens that a line does not name were inactive (follow-up assays come after a bar, where shown).

O=S(=O)(Nc1cccc2ccccc12)N1CCCC1	none
Cc1cc(C(=O)NCCCN2CCN(C3CCCCC3)CC2)n(-c2ccccc2)n1	M1 agonist 31.7 | M1 agonist conf inactive | M4 agonist ctr inconclusive
Cc1cc(NC(=O)CSc2nnc(-c3ccoc3C)o2)no1	M1 agonist -3.67 | M1 agonist conf inconclusive | M4 agonist ctr inactive
COCCOC(=O)C1=C(C)NC(=O)NC1c1cn(-c2ccccc2)nc1-c1cccs1 (centres undefined)	M1 agonist 10.6, M1 antag -2.11 (no result: D1 mod) | M1 agonist conf inconclusive | M4 agonist ctr inactive
Cc1cc(NC(=O)c2cnn3cccnc23)nn1CC(=O)Nc1cccnc1	none (no result: S1P1 ag pot)
CCOCCCNC(=O)C1CCN(C(=O)N(C)C)CC1	none
COc1cc(NS(=O)(=O)c2ccc(C)cc2C)cc(OC)c1OC	M1 agonist 4.14 | M1 agonist conf inconclusive | M4 agonist ctr inactive
COc1ccc(CNC(=O)C2CCN(S(=O)(=O)c3cccc4cccnc34)CC2)cc1	none
O=C(NCCN1CCOCC1)NC1(C(F)(F)F)Oc2ccc(Cl)cc2O1 (centres undefined)	none
c1ccc(Nc2nc(N3CCCCC3)nc(N3CCNCC3)n2)cc1	M1 agonist 10.7 (no result: S1P1 ag pot) | M1 agonist conf inactive | M4 agonist ctr inactive
O=S(=O)(Nc1nc2ccccc2nc1Nc1ccc2c(c1)OCCO2)c1cccs1	none
Cc1ccc2c3c(c(SCC(=O)Nc4nonc4C)nc2c1)CCCC3	none (no result: S1P3 agonist, S1P1 ag pot)
O=C(NCc1cccs1)Nc1ccc2c(c1)OCO2	M1 agonist 3.08 | M1 agonist conf inconclusive | M4 agonist ctr inactive
CCC(C)(C)n1nnnc1CN(Cc1cc2cc(OC)ccc2[nH]c1=O)C1CCCC1	M1 agonist 2.63 (no result: D1 mod) | M1 agonist conf inactive | M4 agonist ctr inactive
O=c1[nH]c2cc3c(cc2cc1CN(Cc1nnnn1CC1CCCO1)C1CCCCC1)OCO3 (centres undefined)	M1 agonist 3.6 (no result: D1 mod) | M1 agonist conf 92.9 | M4 agonist ctr inconclusive
COc1ccccc1N1CCN(Cc2nc(N)nc(Nc3ccc(C)c(Cl)c3)n2)CC1	M1 agonist 3.34 | M1 agonist conf inconclusive | M4 agonist ctr inconclusive
CCCSc1nc(N2CCCC2)c2c(c1C#N)CC(C)(C)OC2	none (no result: D1 mod)
Cn1c(=O)c2c3c(sc2n2c(SCC(N)=O)nnc12)CC(C(C)(C)C)CC3 (centres undefined)	none (no result: D1 mod)
COc1ccc(C2C3=C(CC(C)(C)CC3=O)Nc3c2c(=O)[nH]c(=O)n3Cc2ccccc2)cc1 (centres undefined)	M1 agonist 2.72 | M1 agonist conf inactive | M4 agonist ctr inactive
CCn1c(SCC(=O)Nc2cccc(NC(=O)c3ccco3)c2)nnc1-c1cccs1	M1 agonist 4.16 | M1 agonist conf inactive | M4 agonist ctr inactive
COC(=O)c1cc(N2C(=O)C3C(C2=O)C2(C)C=CC3(C)O2)ccc1Cl (centres undefined)	none
CN(CC(=O)NC1CCCCCCC1)S(=O)(=O)c1cccc2cccnc12	none (no result: D1 mod)
COc1cc(OC)cc(-c2nnc(SCc3c(F)cccc3Cl)o2)c1	M1 agonist -2.79 | M1 agonist conf inconclusive | M4 agonist ctr inactive
Cc1cc(OCc2nnc(SCC(=O)OC3CCCCC3)o2)ccc1Cl	M1 agonist 4.56 | M1 agonist conf inconclusive | M4 agonist ctr inconclusive
CCCNC(=O)c1c(N)n(-c2cc(OC)cc(OC)c2)c2nc3ccccc3nc12	none
CCCCc1nc(N2CCOCC2)c(C#N)c2c1COC(C)(C)C2	M1 agonist 4.49 (no result: D1 mod) | M1 agonist conf inconclusive | M4 agonist ctr inactive
CN(C)C=Nc1c(Br)cc(Br)c2nonc12	M1 agonist 61.5 | M1 agonist conf 278 | M4 agonist ctr 617
